The source of these data is paper PMC4222540 (Biochemistry, 2014).

Series [1] concerns the target T1, cPAH D139N (Chromobacterium violaceum, UniProt P30967, D139N).
T1 sequence (P30967 1-297 D139N): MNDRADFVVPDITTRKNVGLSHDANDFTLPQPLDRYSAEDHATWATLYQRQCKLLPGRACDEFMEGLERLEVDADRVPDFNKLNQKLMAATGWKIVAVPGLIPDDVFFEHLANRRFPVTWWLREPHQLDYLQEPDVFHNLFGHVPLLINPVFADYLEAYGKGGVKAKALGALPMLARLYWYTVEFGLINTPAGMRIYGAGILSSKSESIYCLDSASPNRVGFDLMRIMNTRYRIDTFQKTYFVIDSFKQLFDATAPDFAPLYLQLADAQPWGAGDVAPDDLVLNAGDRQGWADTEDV
Kind of series: Steady-state kinetics of phenylalanine hydroxylation. In kind it is biochemical. The settings on record: read-out: KM (DMPH), DMPH4 varied at saturated Phe (1 mM), 20 °C, pH 7.4.

For series [2], the target named is T2, cPAH D139A (Chromobacterium violaceum, UniProt P30967, D139A).
T2 sequence (P30967 1-297 D139A): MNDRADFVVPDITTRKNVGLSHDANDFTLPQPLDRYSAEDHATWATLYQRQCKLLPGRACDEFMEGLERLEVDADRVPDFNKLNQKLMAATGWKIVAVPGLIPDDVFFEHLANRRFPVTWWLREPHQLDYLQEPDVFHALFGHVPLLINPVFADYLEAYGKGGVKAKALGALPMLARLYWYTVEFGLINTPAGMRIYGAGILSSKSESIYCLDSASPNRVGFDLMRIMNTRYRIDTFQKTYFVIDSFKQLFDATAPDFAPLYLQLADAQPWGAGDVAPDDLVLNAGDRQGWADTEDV
The description is as above. In kind it is biochemical. Particulars: read-out: KM (DMPH), DMPH4 varied at saturated Phe (1 mM), 20 °C, pH 7.4.

Series [3] deals with T3, cPAH D139E (Chromobacterium violaceum, UniProt P30967, D139E).
T3 sequence (P30967 1-297 D139E): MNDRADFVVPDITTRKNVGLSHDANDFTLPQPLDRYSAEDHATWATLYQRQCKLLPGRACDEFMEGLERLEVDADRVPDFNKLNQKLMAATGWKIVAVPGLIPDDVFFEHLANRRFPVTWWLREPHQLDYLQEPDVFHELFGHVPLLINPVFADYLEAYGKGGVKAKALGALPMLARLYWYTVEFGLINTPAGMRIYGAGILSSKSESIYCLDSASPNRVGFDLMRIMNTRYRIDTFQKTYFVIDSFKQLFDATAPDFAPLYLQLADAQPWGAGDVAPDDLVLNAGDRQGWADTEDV
The series is described as above. In kind it is biochemical. Particulars: read-out: KM (DMPH), DMPH4 varied at saturated Phe (1 mM), 20 °C, pH 7.4.

Series [4] concerns the target T3, cPAH D139E. Kind of series: ITC, Fe. It is filed as binding. In a few lines: (§1)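 Untagged cPAH (wild type or Asp139 point mutant), expressed from pET3a and purified by anion-exchange and size-exclusion chromatography, in apo form. Anaerobic ITC under argon at 25 °C: 500 μM ferrous ammonium sulfate in dialysis buffer with 2.5 mM TCEP titrated into 50 μM protein containing 2.5 mM TCEP. 18 injections of 2 μL, 180 s apart.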

The target of series [5] is T2, cPAH D139A. Kind of series: ITC, Fe. In kind it is binding. In a few lines: as §1
The target in another series is T4, wild-type cPAH (Chromobacterium violaceum, UniProt P30967).
T4 sequence (P30967 1-297): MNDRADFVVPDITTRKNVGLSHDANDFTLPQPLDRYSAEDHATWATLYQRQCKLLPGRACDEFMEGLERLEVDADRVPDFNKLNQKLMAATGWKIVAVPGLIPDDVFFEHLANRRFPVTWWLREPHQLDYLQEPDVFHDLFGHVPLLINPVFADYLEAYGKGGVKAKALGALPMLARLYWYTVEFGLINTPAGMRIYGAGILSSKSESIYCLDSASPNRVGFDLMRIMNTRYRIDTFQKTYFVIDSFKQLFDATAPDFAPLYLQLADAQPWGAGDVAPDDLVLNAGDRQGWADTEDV
Kind of series: ITC, Fe. It is filed as binding. Particulars: anaerobic, 25 °C, 2.5 mM TCEP. In a few lines:
as §1

In series [6] the target is T1, cPAH D139N. Kind of series: ITC, Fe. In kind it is binding. Particulars: anaerobic, 25 °C, 2.5 mM TCEP. In a few lines:
as §1

The target of the next series is T5, cPAH D139K (Chromobacterium violaceum, UniProt P30967, D139K).
T5 sequence (P30967 1-297 D139K): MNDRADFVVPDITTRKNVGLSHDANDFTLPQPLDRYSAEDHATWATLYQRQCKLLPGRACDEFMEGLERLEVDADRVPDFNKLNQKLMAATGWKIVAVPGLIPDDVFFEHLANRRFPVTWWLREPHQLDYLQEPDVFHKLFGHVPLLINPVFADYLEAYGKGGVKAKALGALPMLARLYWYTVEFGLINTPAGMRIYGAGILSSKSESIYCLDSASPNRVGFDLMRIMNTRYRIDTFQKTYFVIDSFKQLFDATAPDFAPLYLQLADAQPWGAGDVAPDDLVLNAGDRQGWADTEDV
Description: ITC, Fe. It is filed as binding. In a few lines:
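Untagged apo cPAH D139K, purified by anion-exchange and size-exclusion chromatography. Anaerobic ITC under argon at 25 °C with 2.5 mM TCEP in titrant and in 50 μM protein. FeSO4 titrated at 10-fold excess (500 μM) and again at 20-fold excess over protein. 18 injections of 2 μL, 180 s apart.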

Series [7] can be described thus: Steady-state kinetics: turnover. In kind it is biochemical, Chromobacterium violaceum. Particulars: for fold lower kcat relative to wild-type cPAH / kcat: enzyme variant as labelled; for kcat: DMPH4 cofactor, 20 °C, pH 7.4. In a few lines: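 Phenylalanine hydroxylation followed by tyrosine formation at 275 nm (ε275 = 1405 L mol−1 cm−1) at 20 ± 1 °C. Enzyme ranged from 1 μM (wild type) to 30 μM (D139A), with 5-fold molar excess of ferrous ammonium sulfate, 5 mM DTT and 1000 units/mL catalase in 0.1 M O2-saturated Na-HEPES, pH 7.4. DMPH4 was varied at 1 mM Phe, and Phe was varied at 350 μM DMPH4. Triplicates were fit to Michaelis–Menten and reported as mean ± SD of three independent experiments.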

[8] abbreviates: 20-fold excess of FeSO4, anaerobic, 25 °C, 2.5 mM TCEP.

As to `CC1Nc2nc(N)[nH]c(=O)c2NC1C` (centres unmarked) [DMPH, 6,7-dimethyl-5,6,7,8-tetrahydropterine], the values for the Km on cPAH D139N [1], at cPAH D139A [2] and on cPAH D139E [3] were 262 ± 41 µM, 254 ± 47 µM and 236 ± 38 µM, respectively.
Take `O=S(=O)([O-])[O-].O=S(=O)([O-])[O-].[Fe+2].[NH4+].[NH4+]` [Fe(II), ferrous ammonium sulfate]: the “fold increase in Kd for iron vs wild type” value on cPAH D139E [4] is on record as about 4 fold; at cPAH D139A [5] it was about 6 fold. In addition, the Kd came out at 479 ± 170 nM at cPAH D139E [4] (anaerobic, 25 °C, 2.5 mM TCEP); 944 ± 170 nM on cPAH D139A [5] (anaerobic, 25 °C, 2.5 mM TCEP); 151 ± 30 nM at wild-type cPAH; 139 ± 60 nM at cPAH D139N [6]; 76500 ± 700 nM on cPAH D139K (setting [8]). Further, the “N (ITC stoichiometry)” value is listed as 0.8 at cPAH D139E [4] (anaerobic, 25 °C, 2.5 mM TCEP); 0.9 at cPAH D139A [5] (anaerobic, 25 °C, 2.5 mM TCEP); 0.8 at wild-type cPAH; 0.7 on cPAH D139N [6]; 1 at cPAH D139K (setting [8]). The ΔH entry at cPAH D139E [4] (anaerobic, 25 °C, 2.5 mM TCEP) is recorded as “–1.5 ± 0.1 kcal mol^–1”; at cPAH D139A [5] (anaerobic, 25 °C, 2.5 mM TCEP), “–2.5 ± 0.1 kcal mol^–1”; at wild-type cPAH, “–4.0 ± 0.1 kcal mol^–1”; at cPAH D139N [6] it was “–4.5 ± 0.3 kcal mol^–1”; at cPAH D139K (setting [8]) it was 1.4 ± 0.6 kcal mol^–1. Also, the ΔS at cPAH D139E [4] (anaerobic, 25 °C, 2.5 mM TCEP) worked out at 24 cal mol^–1; on cPAH D139A [5] (anaerobic, 25 °C, 2.5 mM TCEP), 19 cal mol^–1; at wild-type cPAH it was 18 cal mol^–1; at cPAH D139N [6], 16 cal mol^–1; at cPAH D139K (setting [8]) it was 23 cal mol^–1. Moreover, the “fold reduction in binding affinity for iron vs wild type” value at cPAH D139K is about 500 fold. The “iron binding (ITC isotherm)” value at cPAH D139K (10-fold excess of FeSO4 (500 µM)) is given as “no binding was observed”.

B1: D139N (protein, UniProt P30967 1-297, looked up, variant D139N)
Phenylalanine-4-hydroxylase: MNDRADFVVPDITTRKNVGLSHDANDFTLPQPLDRYSAEDHATWATLYQRQCKLLPGRACDEFMEGLERLEVDADRVPDFNKLNQKLMAATGWKIVAVPGLIPDDVFFEHLANRRFPVTWWLREPHQLDYLQEPDVFHNLFGHVPLLINPVFADYLEAYGKGGVKAKALGALPMLARLYWYTVEFGLINTPAGMRIYGAGILSSKSESIYCLDSASPNRVGFDLMRIMNTRYRIDTFQKTYFVIDSFKQLFDATAPDFAPLYLQLADAQPWGAGDVAPDDLVLNAGDRQGWADTEDV
On to B1, for which, in series [7], the “fold lower kcat relative to wild-type cPAH” value is about 16 fold and the kcat was determined as 1.2 ± 0.1 s^–1.

B2: D139A (protein, UniProt P30967 1-297, looked up, variant D139A)
Phenylalanine-4-hydroxylase: MNDRADFVVPDITTRKNVGLSHDANDFTLPQPLDRYSAEDHATWATLYQRQCKLLPGRACDEFMEGLERLEVDADRVPDFNKLNQKLMAATGWKIVAVPGLIPDDVFFEHLANRRFPVTWWLREPHQLDYLQEPDVFHALFGHVPLLINPVFADYLEAYGKGGVKAKALGALPMLARLYWYTVEFGLINTPAGMRIYGAGILSSKSESIYCLDSASPNRVGFDLMRIMNTRYRIDTFQKTYFVIDSFKQLFDATAPDFAPLYLQLADAQPWGAGDVAPDDLVLNAGDRQGWADTEDV
As for B2, in [7], the “fold lower kcat relative to wild-type cPAH” value is recorded as about 100 fold and the kcat stood at 0.19 ± 0.01 s^–1.

B3: D139K (protein, UniProt P30967 1-297, looked up, variant D139K)
Phenylalanine-4-hydroxylase: MNDRADFVVPDITTRKNVGLSHDANDFTLPQPLDRYSAEDHATWATLYQRQCKLLPGRACDEFMEGLERLEVDADRVPDFNKLNQKLMAATGWKIVAVPGLIPDDVFFEHLANRRFPVTWWLREPHQLDYLQEPDVFHKLFGHVPLLINPVFADYLEAYGKGGVKAKALGALPMLARLYWYTVEFGLINTPAGMRIYGAGILSSKSESIYCLDSASPNRVGFDLMRIMNTRYRIDTFQKTYFVIDSFKQLFDATAPDFAPLYLQLADAQPWGAGDVAPDDLVLNAGDRQGWADTEDV
In the case of B3, the “catalytic activity (hydroxylation of phenylalanine to tyrosine)” value in series [7] (nonenzymatic amounts of protein required for minimal tyrosine formation) was “inactive”.

B4: wild type: wild-type phenylalanine hydroxylase from Chromobacterium violaceum (cPAH) (protein, UniProt P30967 1-297, looked up)
Phenylalanine-4-hydroxylase: MNDRADFVVPDITTRKNVGLSHDANDFTLPQPLDRYSAEDHATWATLYQRQCKLLPGRACDEFMEGLERLEVDADRVPDFNKLNQKLMAATGWKIVAVPGLIPDDVFFEHLANRRFPVTWWLREPHQLDYLQEPDVFHDLFGHVPLLINPVFADYLEAYGKGGVKAKALGALPMLARLYWYTVEFGLINTPAGMRIYGAGILSSKSESIYCLDSASPNRVGFDLMRIMNTRYRIDTFQKTYFVIDSFKQLFDATAPDFAPLYLQLADAQPWGAGDVAPDDLVLNAGDRQGWADTEDV
For B4, in [7], the kcat came out at 18.6 ± 0.1 s^–1.

B5: D139E (protein, UniProt P30967 1-297, looked up, variant D139E)
Phenylalanine-4-hydroxylase: MNDRADFVVPDITTRKNVGLSHDANDFTLPQPLDRYSAEDHATWATLYQRQCKLLPGRACDEFMEGLERLEVDADRVPDFNKLNQKLMAATGWKIVAVPGLIPDDVFFEHLANRRFPVTWWLREPHQLDYLQEPDVFHELFGHVPLLINPVFADYLEAYGKGGVKAKALGALPMLARLYWYTVEFGLINTPAGMRIYGAGILSSKSESIYCLDSASPNRVGFDLMRIMNTRYRIDTFQKTYFVIDSFKQLFDATAPDFAPLYLQLADAQPWGAGDVAPDDLVLNAGDRQGWADTEDV
Take B5: in series [7], the “fold lower kcat relative to wild-type cPAH” value was found to be 10 fold and the kcat amounted to 1.9 ± 0.1 s^–1.
